A3G deaminase – APOBEC3G DNA deaminase inhibitors, primary screen, biochemical, fluorescence, single-stranded DNA substrate, uHTS; DNA dC->dU-editing enzyme APOBEC-3G (Homo sapiens), Q9HC16; recombinant A3G, ssDNA deamination FAM/TAMRA fluorescence; inhibition, % at 20 µM; 330,000 tested, 0.28% active; AID 493012, 2011;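 active = inhibition of at least 40% at 20 µM, with no more than 30% in the related APOBEC3A deaminase screen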;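 also: plate controls were DMSO wells with A3G for no effect and wells lacking A3G enzyme for full effect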
Target sequence (Q9HC16 whole entry, looked up): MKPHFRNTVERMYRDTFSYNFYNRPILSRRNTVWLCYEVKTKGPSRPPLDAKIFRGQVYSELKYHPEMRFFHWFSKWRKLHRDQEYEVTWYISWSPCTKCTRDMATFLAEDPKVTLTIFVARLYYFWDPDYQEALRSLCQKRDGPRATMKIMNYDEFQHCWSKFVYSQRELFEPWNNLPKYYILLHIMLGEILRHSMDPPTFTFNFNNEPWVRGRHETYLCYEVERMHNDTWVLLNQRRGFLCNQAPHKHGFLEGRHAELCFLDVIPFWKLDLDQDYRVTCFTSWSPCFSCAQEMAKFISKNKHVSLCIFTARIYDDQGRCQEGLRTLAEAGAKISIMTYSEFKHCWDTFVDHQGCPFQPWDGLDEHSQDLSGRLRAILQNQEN
ASAP1 GAP inh – inhibitors of human ASAP1 ArfGAP activity, primary screen, biochemical, fluorescence polarization | Arf-GAP with SH3 domain, ANK repeat and PH domain-containing protein 1 (Homo sapiens), … | ASAP1-stimulated ARF1 GTP hydrolysis, GDP FP detection | inhibition, % at 16.5 µM | 360,000 tested, 0.19% active; in the data active = inhibition above about 25%;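 also: 0% = vehicle with enzyme and substrate and 100% = no enzyme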
A3A deaminase – APOBEC3A ssDNA deaminase inhibitors, primary screen, selectivity assay for APOBEC3G inhibitor project, biochemical, FAM/TAMRA oligo cleavage fluorescence; DNA dC->dU-editing enzyme APOBEC-3A (Homo sapiens), P31941; recombinant A3A, FAM/TAMRA ssDNA deamination fluorescence; inhibition, % at 20 µM; 330,000 tested, 0.41% active; AID 493011, 2011;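 active = at least 40% inhibition at 20 µM here, with at most 30% in a related deaminase screen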;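 also: plate controls were A3A with DMSO for no effect and wells lacking A3A enzyme for full effect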
Target sequence (P31941 whole entry, looked up): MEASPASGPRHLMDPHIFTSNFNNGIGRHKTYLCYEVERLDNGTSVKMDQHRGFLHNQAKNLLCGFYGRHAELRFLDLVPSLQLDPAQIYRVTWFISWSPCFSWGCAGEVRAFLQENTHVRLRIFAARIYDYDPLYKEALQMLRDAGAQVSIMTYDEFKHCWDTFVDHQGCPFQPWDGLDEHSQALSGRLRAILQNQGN
Mot1-301 SUMO – yeast Mot1-301 growth rescue at high temperature, primary screen, SUMOylation pathway inhibitor project, S. cerevisiae, ATP luminescence, 38.5C. S. cerevisiae Mot1-301 growth rescue; percent above DMSO median, 100 means doubled. growth rescue, % at 18.8 µM. 320,000 tested, 1% active;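 active = every valid replicate shows activation above 250% relative to neutral control wells; inactive = the rest, any valid replicate at or below 250%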;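 also: OY570 slx delta 5 strain wells were the positive control but not used for scaling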
ARFGAP1 inhibitor – inhibitors of rat ARFGAP1 GAP activity, primary screen, biochemical, fluorescence polarization, GDP tracer | AID 651572, 2012 | ADP-ribosylation factor GTPase-activating protein 1 (Rattus norvegicus), Q62848 | Arfgap1-stimulated ARF1 GTP hydrolysis, GDP FP detection | inhibition, % at 16.5 µM | 360,000 tested, 0.26% active;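 active = inhibition above a per-plate limit, mean inhibition of low control wells plus 3 SD, cut at about 25% in these data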;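 also: 0% = DMSO wells with enzyme and 100% = wells lacking Arfgap1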
Target sequence (Q62848 1-136 limits assumed): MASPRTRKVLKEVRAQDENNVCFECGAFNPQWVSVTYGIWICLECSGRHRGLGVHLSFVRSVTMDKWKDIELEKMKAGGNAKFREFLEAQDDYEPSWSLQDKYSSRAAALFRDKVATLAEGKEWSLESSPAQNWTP
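Material: rat Arfgap1 GAP domain (His6, aa 1-136), purified enzyme. Also added: human ARF1(Δ1-17)-GTP substrate. Compound dosing: 16.5 µM single point, 1.26% DMSO. Timing: enzyme reaction 120 min at 25 °C after 20 min preincubation. Signal: GDP detection by fluorescence polarization. Read-out basis: percent inhibition of GAP-stimulated GDP formation, scaled between DMSO and no-Arfgap1 medians.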
C2C12 statin – suppressors of statin myotoxicity in C2C12 myotubes, primary screen, cell-based, single point, plate reader; C2C12 myotubes + simvastatin, ATP luminescence, 48 h; scaled: DMSO 0, geranylgeraniol control 100; rescue of ATP level, % at 7.49 µM; 330,000 tested, 0.78% active; AID 602340, 2012;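 active = mean ATP rescue above about 67%, or every replicate alone reaching that limit, limit read from the data, passing the limit was not always enough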;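 also: myotubes were challenged with 10 µM simvastatin during compound exposure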
Yeast Mot1 SUMO – growth restoration of Mot1-301 yeast on galactose, dose response, SUMO pathway inhibitor project, whole organism, S. cerevisiae, ATP luminescence, cherry-picked samples; 2,300 tested, under 10 active; growth activity, percent, % at 42 µM; S. cerevisiae Mot1-301 galactose growth, 24 h; -100 = growth of slx-deleted rescue strain; shares compounds with Mot1-301 SUMO;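 active = Signal drops as the depositor expects, and the fitted half-maximal dose is no more than ten times the top valid tested dose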;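 also: more negative values mean stronger growth rescue toward the control strain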
Active calls of the source: *; · = no result given; + = active, no number. Rows were chosen to be rich in hits. Some 2.1% of all compounds tested hit in one or more screens of this group.

SMILES	A3G deaminase	ASAP1 GAP inh	A3A deaminase	Mot1-301 SUMO	ARFGAP1 inhibitor	C2C12 statin	Yeast Mot1 SUMO
Cc1ccc(C(=O)N/C(=C\c2cccs2)C(=O)NCc2ccncc2)cc1	-2.6	9.0	-1.6	611.7*	20.8	23.8	0.7
Cc1ccccc1S(=O)(=O)NCC[C@H]1CC[C@H](NC(=O)C2CCCCC2)[C@@H](CO)O1	·	·	·	·	·	7.6	·
CN(C)S(=O)(=O)c1cccc(NC(=O)COc2nc3ccccc3nc2N2CCOCC2)c1	-3.0	-10.3	-0.7	523.7*	-7.9	·	0.1
COc1cc(S(=O)(=O)Nc2cccc3cn[nH]c23)c(OC)cc1C	-6.3	-8.5	-4.9	-1.0	8.7	0.9	·
C[C@H](CO)N1C[C@H](C)[C@@H](CN(C)C(=O)Cc2ccccc2)Oc2ncc(-c3ccc(F)cc3)cc2C1=O	·	·	·	·	·	7.9	·
CC(C)c1onc(C(=O)N(C)Cc2ccccc2)c1[N+](=O)[O-]	-5.3	-6.7	0.4	726.3*	12.9	4.5	0.3
O=C(Cc1ccccn1)NCC[C@@H]1CC[C@H](NS(=O)(=O)c2ccc(Cl)cc2)[C@@H](CO)O1	·	·	·	·	·	1.5	·
C/C(=C\C(=O)c1ncc(C(F)(F)F)cc1Cl)N(C)C	-6.9	4.6	-0.3	-14.5	10.2	·	·
CC1=C(C(=O)N2CCOCC2)C(c2ccc(O)cc2)NC(=S)N1 (centres undefined)	-5.9	-10.7	-5.1	582.9*	-5.6	·	0.2
CCNC(=O)NC(C(=O)OC)C12CC3CC(CC(C3)C1)C2 (centres undefined)	-7.1	8.3	-3.9	562.3*	-5.2	·	0.6
Oc1c(Cl)cc(Cl)cc1/C=N/c1nccs1	-0.9	0.7	-3.5	107.2	-3.9	15.4	·
CC(C)(C)Cc1nc(-c2ccccn2)no1	-6.5	-1.1	-1.4	391.9*	10.8	·	0.1
CCOC(=O)C1CCCN(C(=O)/C=C/c2cc(OC)c(OC)c(OC)c2)C1 (centres undefined)	1.5	-9.3	-0.9	3.1	1.4	·	·
c1ccc(-c2csc(N3CCN(c4ccccn4)CC3)n2)cc1	-2.5	4.2	-6.4	698.9*	12.4	-25.6	-0.5
COc1cc(OC)c(C2CC(=O)N3CN(c4ccccc4)CSC3=C2C#N)cc1OC (centres undefined)	25.2	10.1	-3.6	-1.2	-4.6	-3.1	·
CN1CCN(C(=O)C[C@H]2CC[C@@H](NC(=O)Cc3ccccn3)[C@H](CO)O2)CC1	·	·	·	·	·	2.0	·
C/C(=N\O)C(=O)Nc1ccccc1	4.2	8.4	6.6	-6.5	-2.6	·	·
CCCCCCC(C)n1[nH]c(=O)c2c(C)cc(=O)[nH]c21 (centres undefined)	-3.0	-6.0	-1.0	531.3*	-5.2	·	0.2
O=C(COc1ncnc2ccccc12)Nc1ccc(Cl)c(S(=O)(=O)N2CCOCC2)c1	-3.6	1.9	0.5	383.7*	4.2	·	0.1
CCCCCNC(=O)C1CC=CCC1C(=O)O (centres undefined)	0.1	-0.4	5.3	440.6	7.3	124.8*	·
O=S(=O)(Cc1ccccc1)NCc1ccccn1	-4.0	·	0.4	610.5*	·	-3.0	0.4
CO[C@H]1CN(C)C(=O)c2cc(NC(=O)C3CCCC3)ccc2OC[C@@H](C)N(C)C[C@H]1C	·	·	·	·	·	4.3	·
Cc1cc(C)nc(SCC2COc3ccccc3O2)n1 (centres undefined)	-3.2	-2.7	-2.2	393.5*	-14.9	-5.3	0.6
CCOC(=O)c1oc2ccccc2c1COC(=O)CNC(=O)c1ccccc1F	·	18.1	·	·	-16.3	9.1	·
NC(=O)C1=C[C@@H](c2ccc(Br)cc2)C[C@@H](OCCCCO)O1	-7.8	16.6	-1.6	554.0*	-4.6	·	0.6
SMILES	A3G deaminase	ASAP1 GAP inh	A3A deaminase	Mot1-301 SUMO	ARFGAP1 inhibitor	C2C12 statin	Yeast Mot1 SUMO
CCOC(=O)c1nc(Nc2ccccc2CC)c2ccccc2n1	-4.9	4.1	-1.6	996.1*	1.7	-10.4	0.4
CCN1CCCC(NC(=O)c2scc3c2CCCC3)C1 (centres undefined)	4.8	-5.5	0.5	659.4*	5.3	14.6	0.3
COCc1nnc(NC(=O)CC(C)C)s1	-4.0	-10.7	-1.2	644.0*	1.1	-25.7	0.4
C[C@@H]1CN([C@@H](C)CO)C(=O)Cc2cc(NC(=O)Nc3ccc4c(c3)OCO4)ccc2O[C@H]1CN(C)S(=O)(=O)c1ccc(Cl)cc1	·	·	·	·	·	22.8	·
O=C(CSc1n[nH]c(-c2cccs2)n1)N1CCOCC1	-2.6	7.8	-0.1	-0.4	-12.4	-8.9	·
CC(C)(C)c1cc(NCCCn2ccnc2)n2ncc(-c3ccc(Cl)cc3)c2n1	-8.1	-3.5	-6.8	622.2*	19.8	-16.1	-0.6
CC(=O)c1ccc(OCCCC(=O)NC2CCCCC2C)cc1 (centres undefined)	-6.2	-5.6	-1.9	-20.0	8.2	0.8	·
Cc1cc(C)n(-c2nc(-c3cccc(Cl)c3)cs2)n1	-2.6	7.8	-0.7	434.2*	-7.9	-17.4	0.5
COc1ccc(C(=O)NCC(=O)Nc2ccccc2)cc1OC	-0.7	-2.6	-17.4	449.2*	-5.3	8.8	0.6
CCN1C(=NCc2ccccc2)N[C@@H](c2ccccc2)[C@H](C(=O)OC)[C@H]1C	31.7	-17.1	55.1	1.9	-6.9	19.1	·
CCN(CC)CCNC(=O)c1cn(-c2ccccc2)nc1-c1cccs1	2.2	-2.6	4.3	·	11.9	5.6	·
N#Cc1c(Cn2cncn2)nc(=O)n(-c2ccc(Cl)cc2)c1N	-4.9	-9.7	-1.3	+	-0.9	0.5	0.3
COc1ccc(NC(=O)N(C)C[C@@H]2Oc3c(NS(=O)(=O)c4ccc(OC)cc4)cccc3C(=O)N([C@@H](C)CO)C[C@@H]2C)cc1	·	·	·	·	·	-25.3	·
CCCN1[C@H](C(=O)OC)[C@@H](CO)[C@@H]2Cn3c(ccc(C4=CCCC4)c3=O)[C@@H]21	·	·	·	·	·	-1.9	·
